# Reference: ChEMBL document CHEMBL4002548 (Eur J Med Chem, 2017)
# Key:
# KG-1 = assay: Antiproliferative activity against FGFR1-translocated human KG1 cells after 72 hrs by CCK8/SRB assay; type: functional, cell-based; conditions: KG-1, 72 h
# Outline: (§1)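 Cells seeded, then exposed next day to a range of compound concentrations for 72 h. Proliferation read by sulforhodamine B or CCK-8. IC50 obtained by four-parameter concentration–response curve fitting from two separate experiments. BaF3 lines stably express constitutively active TEL-FGFR4, TEL-KDR, CCDC6-RET or CCDC6-RET-V804M.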
# [1] = molecular target: Vascular endothelial growth factor receptor 2 (Homo sapiens, UniProt P35968); assay: Inhibition of recombinant KDR (unknown origin) using poly (Glu, Tyr) 4:1 after 60 mins by ELISA method
# [2] = molecular target: T1, Fibroblast growth factor receptor 1 (Homo sapiens, UniProt P11362); assay: Inhibition of recombinant FGFR1 (unknown origin) using poly (Glu, Tyr) 4:1 after 60 mins by ELISA method
# Target sequence in this assay (P11362 whole entry): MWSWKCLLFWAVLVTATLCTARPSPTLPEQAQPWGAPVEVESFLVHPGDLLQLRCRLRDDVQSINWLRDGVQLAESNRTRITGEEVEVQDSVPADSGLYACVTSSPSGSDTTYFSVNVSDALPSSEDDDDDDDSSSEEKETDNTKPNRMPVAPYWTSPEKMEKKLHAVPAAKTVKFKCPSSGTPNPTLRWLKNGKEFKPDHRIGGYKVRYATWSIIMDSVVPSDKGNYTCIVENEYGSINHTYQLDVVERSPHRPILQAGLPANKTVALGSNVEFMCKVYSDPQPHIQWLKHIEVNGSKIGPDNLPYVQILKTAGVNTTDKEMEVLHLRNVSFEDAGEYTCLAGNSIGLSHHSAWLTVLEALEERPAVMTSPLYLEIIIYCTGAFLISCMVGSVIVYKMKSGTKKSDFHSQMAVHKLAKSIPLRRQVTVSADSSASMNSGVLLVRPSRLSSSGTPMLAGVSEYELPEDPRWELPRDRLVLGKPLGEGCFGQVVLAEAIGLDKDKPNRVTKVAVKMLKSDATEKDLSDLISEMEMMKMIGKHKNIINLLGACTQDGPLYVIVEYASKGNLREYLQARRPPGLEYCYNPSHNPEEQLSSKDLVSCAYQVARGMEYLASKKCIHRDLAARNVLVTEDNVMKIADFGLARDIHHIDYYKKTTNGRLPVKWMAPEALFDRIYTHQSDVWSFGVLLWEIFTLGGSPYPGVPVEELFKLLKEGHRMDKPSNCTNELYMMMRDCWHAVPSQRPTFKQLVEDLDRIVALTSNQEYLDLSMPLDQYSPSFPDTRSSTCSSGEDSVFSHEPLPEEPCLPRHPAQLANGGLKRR
# NCI-H1581 [3] = assay: Antitumor activity against FGFR1-amplified human NCI-H1581 cells xenografted in nude mouse assessed as tumor growth inhibition at 20 mg/kg, po qd administered for 10 days and measured on day 10 post last dose relative to vehicle-treated control; type: functional; conditions: 240 h, read-out: TGI
# Outline: (§2)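 Male nude mice, 4-6 weeks old, kept under SPF conditions. Tumours grown s.c. from 5×10^6 cells, then passaged as 1 mm³ fragments by trocar. Randomised at 120–150 mm³ (n=6 treated, 12 vehicle). Compound given orally once daily, 10 days for NCI-H1581 and 18 days for SNU16. Calipers twice weekly; V = L×W²/2. TGI taken on final day from volume change versus vehicle.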
# [4] = molecular target: Fibroblast growth factor receptor 2 (Homo sapiens, UniProt P21802); assay: Inhibition of recombinant FGFR2 (unknown origin) using poly (Glu,Tyr) 4:1 as substrate after 60 mins by ELISA
# SNU-16 [5] = assay: Antiproliferative activity against FGFR2-amplified human SNU16 cells after 72 hrs by CCK8/SRB assay; type: functional, cell-based; conditions: SNU-16, 72 h; outline: as §1
# NCI-H1581 [6] = assay: Antiproliferative activity against FGFR1-amplified human NCI-H1581 cells after 72 hrs by CCK8/SRB assay; conditions: NCI-H1581, 72 h
# [7] = molecular target: T1, Fibroblast growth factor receptor 1; assay: Inhibition of FGFR1 phosphorylation in FGFR1 translocated human KG1 cells after 2 hrs by Western blot method
# Outline: (§3)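 KG1 cells treated with a range of compound concentrations for 2 h at 37 °C, then lysed in 1× SDS sample buffer. Lysates resolved by SDS–PAGE and blotted. Probes: phospho-FGFR1, FGFR, phospho-PLCγ, PLCγ, phospho-ERK1/2, ERK1/2, with GAPDH as loading control. Detection by HRP secondary and enhanced chemiluminescence.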
# Target sequence in this assay (P11362 22-822 limits assumed): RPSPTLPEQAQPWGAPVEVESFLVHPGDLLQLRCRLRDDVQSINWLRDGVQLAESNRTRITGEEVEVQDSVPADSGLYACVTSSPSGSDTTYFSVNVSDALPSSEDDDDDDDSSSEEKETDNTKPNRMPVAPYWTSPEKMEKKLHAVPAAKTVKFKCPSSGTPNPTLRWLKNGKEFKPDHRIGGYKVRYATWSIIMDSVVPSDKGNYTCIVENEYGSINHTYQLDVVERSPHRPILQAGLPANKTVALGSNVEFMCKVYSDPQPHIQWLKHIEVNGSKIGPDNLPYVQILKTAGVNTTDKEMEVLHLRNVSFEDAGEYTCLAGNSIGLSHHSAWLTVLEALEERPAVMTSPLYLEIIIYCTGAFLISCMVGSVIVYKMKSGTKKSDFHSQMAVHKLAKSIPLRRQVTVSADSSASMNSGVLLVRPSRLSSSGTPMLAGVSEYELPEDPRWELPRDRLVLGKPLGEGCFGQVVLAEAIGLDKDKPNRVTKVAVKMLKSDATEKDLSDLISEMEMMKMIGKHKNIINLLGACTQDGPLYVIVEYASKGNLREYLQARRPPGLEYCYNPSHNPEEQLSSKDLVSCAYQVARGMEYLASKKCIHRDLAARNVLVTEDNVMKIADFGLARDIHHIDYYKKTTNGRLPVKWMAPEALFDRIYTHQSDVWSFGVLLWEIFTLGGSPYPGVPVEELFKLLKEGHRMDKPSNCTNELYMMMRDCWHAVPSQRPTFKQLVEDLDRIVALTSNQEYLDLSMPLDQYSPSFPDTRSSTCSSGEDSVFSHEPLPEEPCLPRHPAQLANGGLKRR
# [8] = molecular target: Proto-oncogene tyrosine-protein kinase receptor Ret (Homo sapiens, UniProt P07949); assay: Inhibition of recombinant RET (unknown origin) using poly (Glu,Tyr) 4:1 as substrate after 60 mins by ELISA
# [9] = Inhibition of recombinant RET […] mutant (unknown origin) using poly (Glu,Tyr) 4:1 as substrate after 60 mins by ELISA; set-up: species or system Homo sapiens
# Outline: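 Poly(Glu,Tyr) 4:1 pre-coated at 20 µg/mL as substrate. Reaction with 10 µmol/L ATP in HEPES pH 7.4 buffer containing MgCl2, MnCl2, Na3VO4 and DTT; compound in 1% DMSO, with 1% DMSO as negative control; started by adding kinase. Run 60 min at 37 °C. Phosphotyrosine detected with PY99 and HRP anti-mouse IgG, o-phenylenediamine colour read at 490 nm. IC50 from inhibition curves, two separate experiments.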
# BaF3 [10] = assay: Antiproliferative activity against mouse BAF3 cells expressing TEL-FGFR4 fusion protein after 72 hrs by CCK8/SRB assay; type: functional, cell-based; conditions: BaF3, 72 h; outline: as §1
# [11] = molecular target: Tyrosine-protein kinase ABL1 (Homo sapiens, UniProt P00519); assay: Inhibition of recombinant ABL (unknown origin) using poly (Glu,Tyr) 4:1 as substrate after 60 mins by ELISA
# [12] = molecular target: T1, Fibroblast growth factor receptor 1; assay: Inhibition of FGFR1 in FGFR1 translocated human KG1 cells assessed as suppression of phosphorylated ERK after 2 hrs by Western blot analysis; outline: as §3
# Target sequence in this assay (P11362 22-822 limits assumed): as above
# [13] = molecular target: Epidermal growth factor receptor (Homo sapiens, UniProt P00533); assay: Inhibition of recombinant EGFR (unknown origin) using poly (Glu,Tyr) 4:1 as substrate after 60 mins by ELISA
# RT-112 = assay: Antiproliferative activity against FGFR3-amplified human RT112 cells after 72 hrs by CCK8/SRB assay; type: functional, cell-based; conditions: RT-112, 72 h; outline: as §1
# SNU-16 [14] = assay: Antitumor activity against FGFR2-amplified human SNU16 cells xenografted in nude mouse assessed as tumor growth inhibition at 20 mg/kg, po qd administered for 18 days and measured on day 18 post last dose relative to vehicle-treated control; type: functional; conditions: SNU-16, po, 432 h, read-out: TGI; outline: as §2
# BaF3 [15] = assay: Antiproliferative activity against mouse BAF3 cells expressing CCDC6-RET […] mutant after 72 hrs by CCK8/SRB assay; type: functional, cell-based; conditions: BaF3, 72 h; outline: as §1
# [16] = AUC (0 to 24 hrs) in mouse at 10 mg/kg, po; type: ADME, organism-based; set-up: time < 24 hr, dose 10 mg/kg, route oral; conditions: in vivo
# BaF3 [17] = assay: Antiproliferative activity against mouse BAF3 cells expressing TEL-KDR fusion protein after 72 hrs by CCK8/SRB assay; type: functional, cell-based; conditions: BaF3, 72 h; outline: as §1
# [18] = molecular target: T1, Fibroblast growth factor receptor 1; assay: Inhibition of FGFR1 in FGFR1 translocated human KG1 cells assessed as suppression of PLCgamma phosphorylation after 2 hrs by Western blot analysis; outline: as §3
# Target sequence in this assay (P11362 22-822 limits assumed): as above
# [19] = molecular target: Proto-oncogene tyrosine-protein kinase Src (Homo sapiens, UniProt P12931); assay: Inhibition of recombinant c-Src (unknown origin) using poly (Glu,Tyr) 4:1 as substrate after 60 mins by ELISA
# [20] = molecular target: Vascular endothelial growth factor receptor 1 (Homo sapiens, UniProt P17948); assay: Inhibition of recombinant VEGFR1 (unknown origin) using poly (Glu,Tyr) 4:1 as substrate after 60 mins by ELISA
# NCI-H1581 [21] = assay: Antitumor activity against FGFR1-amplified human NCI-H1581 cells xenografted in nude mouse assessed as tumor growth inhibition at 5 mg/kg, po qd administered for 10 days and measured on day 10 post last dose relative to vehicle-treated control; type: functional; conditions: 240 h, read-out: TGI; outline: as §2
# [22] = molecular target: Platelet-derived growth factor receptor beta (Homo sapiens, UniProt P09619); assay: Inhibition of recombinant PDGFRbeta (unknown origin) using poly (Glu,Tyr) 4:1 as substrate after 60 mins by ELISA
# BaF3 [23] = assay: Antiproliferative activity against mouse BAF3 cells expressing CCDC6-RET fusion protein after 72 hrs by CCK8/SRB assay; type: functional, cell-based; conditions: BaF3, 72 h; outline: as §1
# [24] = molecular target: Platelet-derived growth factor receptor alpha (Homo sapiens, UniProt P16234); assay: Inhibition of recombinant PDGFRalpha (unknown origin) using poly (Glu,Tyr) 4:1 as substrate after 60 mins by ELISA
# [25] = molecular target: Fibroblast growth factor receptor 3 (Homo sapiens, UniProt P22607); assay: Inhibition of recombinant FGFR3 (unknown origin) using poly (Glu,Tyr) 4:1 as substrate after 60 mins by ELISA
# [26] = molecular target: Fibroblast growth factor receptor 4 (Homo sapiens, UniProt P22455); assay: Inhibition of recombinant FGFR4 (unknown origin) using poly (Glu,Tyr) 4:1 as substrate after 60 mins by ELISA
# SNU-16 [27] = assay: Antitumor activity against FGFR2-amplified human SNU16 cells xenografted in nude mouse assessed as tumor growth inhibition at 30 mg/kg, po qd administered for 18 days and measured on day 18 post last dose relative to vehicle-treated control; type: functional; conditions: SNU-16, po, 432 h, read-out: TGI; outline: as §2
# Chain of Vascular endothelial growth factor receptor 2 (P35968 whole entry): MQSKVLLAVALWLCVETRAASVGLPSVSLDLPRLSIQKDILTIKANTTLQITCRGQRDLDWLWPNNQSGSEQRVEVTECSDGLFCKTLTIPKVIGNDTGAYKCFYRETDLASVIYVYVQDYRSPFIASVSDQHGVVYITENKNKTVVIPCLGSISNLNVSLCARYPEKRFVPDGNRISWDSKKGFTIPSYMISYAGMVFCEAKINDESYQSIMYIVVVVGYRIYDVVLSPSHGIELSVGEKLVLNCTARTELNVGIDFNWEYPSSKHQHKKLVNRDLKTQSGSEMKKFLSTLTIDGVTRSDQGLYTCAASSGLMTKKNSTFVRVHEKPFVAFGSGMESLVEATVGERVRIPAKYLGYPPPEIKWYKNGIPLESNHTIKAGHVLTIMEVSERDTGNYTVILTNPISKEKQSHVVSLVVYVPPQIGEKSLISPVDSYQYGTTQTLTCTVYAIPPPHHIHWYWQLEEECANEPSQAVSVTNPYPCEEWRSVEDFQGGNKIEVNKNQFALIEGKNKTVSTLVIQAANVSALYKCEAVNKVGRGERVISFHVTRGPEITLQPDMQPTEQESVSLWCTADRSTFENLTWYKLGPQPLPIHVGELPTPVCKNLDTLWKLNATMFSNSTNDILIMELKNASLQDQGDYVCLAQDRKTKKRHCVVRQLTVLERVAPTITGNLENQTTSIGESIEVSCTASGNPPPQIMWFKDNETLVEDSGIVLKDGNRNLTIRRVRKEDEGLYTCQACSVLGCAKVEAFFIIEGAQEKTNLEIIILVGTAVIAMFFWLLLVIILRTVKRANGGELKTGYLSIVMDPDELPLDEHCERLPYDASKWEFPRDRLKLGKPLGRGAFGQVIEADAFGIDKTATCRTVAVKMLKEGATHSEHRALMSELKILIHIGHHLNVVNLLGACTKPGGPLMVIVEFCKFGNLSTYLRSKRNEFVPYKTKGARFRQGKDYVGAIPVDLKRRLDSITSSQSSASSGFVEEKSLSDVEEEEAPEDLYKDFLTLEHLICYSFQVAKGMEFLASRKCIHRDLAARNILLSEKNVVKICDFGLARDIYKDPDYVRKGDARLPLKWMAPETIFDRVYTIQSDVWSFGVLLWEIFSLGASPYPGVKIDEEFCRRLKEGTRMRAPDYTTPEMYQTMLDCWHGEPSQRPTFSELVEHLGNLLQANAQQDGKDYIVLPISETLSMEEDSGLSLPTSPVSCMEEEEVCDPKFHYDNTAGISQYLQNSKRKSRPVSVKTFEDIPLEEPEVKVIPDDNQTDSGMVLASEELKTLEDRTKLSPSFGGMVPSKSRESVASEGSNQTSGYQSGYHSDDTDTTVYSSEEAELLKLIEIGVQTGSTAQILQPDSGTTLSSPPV
# Chain of Fibroblast growth factor receptor 2 (P21802 whole entry): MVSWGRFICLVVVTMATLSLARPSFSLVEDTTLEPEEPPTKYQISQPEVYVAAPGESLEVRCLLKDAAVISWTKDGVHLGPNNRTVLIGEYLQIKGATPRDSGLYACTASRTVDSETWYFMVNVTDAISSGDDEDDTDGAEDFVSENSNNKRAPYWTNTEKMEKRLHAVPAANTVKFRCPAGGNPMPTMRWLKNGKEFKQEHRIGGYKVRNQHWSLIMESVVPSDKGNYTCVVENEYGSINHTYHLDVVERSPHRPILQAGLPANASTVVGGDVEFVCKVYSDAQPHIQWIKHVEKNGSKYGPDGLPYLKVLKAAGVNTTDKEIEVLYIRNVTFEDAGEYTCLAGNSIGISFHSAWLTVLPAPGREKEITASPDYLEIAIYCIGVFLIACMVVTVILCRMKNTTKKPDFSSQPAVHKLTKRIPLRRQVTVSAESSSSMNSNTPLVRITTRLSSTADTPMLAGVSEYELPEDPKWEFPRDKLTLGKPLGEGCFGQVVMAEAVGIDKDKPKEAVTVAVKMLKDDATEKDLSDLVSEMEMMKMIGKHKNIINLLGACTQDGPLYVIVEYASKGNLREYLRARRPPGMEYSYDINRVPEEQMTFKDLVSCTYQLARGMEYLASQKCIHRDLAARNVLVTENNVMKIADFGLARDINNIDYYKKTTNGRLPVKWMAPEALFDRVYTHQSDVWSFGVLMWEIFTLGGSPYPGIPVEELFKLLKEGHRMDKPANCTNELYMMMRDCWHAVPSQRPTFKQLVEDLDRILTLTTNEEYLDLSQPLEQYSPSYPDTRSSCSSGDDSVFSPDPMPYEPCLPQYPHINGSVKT
# Chain of Fibroblast growth factor receptor 3 (P22607 whole entry): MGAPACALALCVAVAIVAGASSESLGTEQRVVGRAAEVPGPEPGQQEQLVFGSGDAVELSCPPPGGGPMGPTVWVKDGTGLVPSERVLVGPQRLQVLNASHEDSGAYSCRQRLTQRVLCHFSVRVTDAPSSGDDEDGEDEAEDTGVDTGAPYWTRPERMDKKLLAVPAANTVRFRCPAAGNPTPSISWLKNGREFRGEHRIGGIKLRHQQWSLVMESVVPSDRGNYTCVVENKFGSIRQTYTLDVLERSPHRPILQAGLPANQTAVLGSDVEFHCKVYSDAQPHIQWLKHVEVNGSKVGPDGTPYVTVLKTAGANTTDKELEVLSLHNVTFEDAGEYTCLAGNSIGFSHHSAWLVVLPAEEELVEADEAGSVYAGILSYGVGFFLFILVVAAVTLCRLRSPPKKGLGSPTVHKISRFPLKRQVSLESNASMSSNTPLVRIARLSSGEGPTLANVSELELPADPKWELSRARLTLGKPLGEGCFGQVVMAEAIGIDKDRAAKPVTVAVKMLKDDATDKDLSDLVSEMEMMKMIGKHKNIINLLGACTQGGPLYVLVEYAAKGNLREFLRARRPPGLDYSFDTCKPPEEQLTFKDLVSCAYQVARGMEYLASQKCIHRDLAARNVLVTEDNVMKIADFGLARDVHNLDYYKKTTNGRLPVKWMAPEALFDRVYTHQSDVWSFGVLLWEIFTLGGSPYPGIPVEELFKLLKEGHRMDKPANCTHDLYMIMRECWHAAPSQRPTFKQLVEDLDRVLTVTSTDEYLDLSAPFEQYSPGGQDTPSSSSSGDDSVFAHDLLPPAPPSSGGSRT
structure (smiles),measurement,setting,value
CCN(CC)c1cncc(C#Cc2cc(C(=O)Nc3ccc(CN4CCN(C)CC4)c(C(F)(F)F)c3)ccc2C)c1,IC50,KG-1,58.3 nM
same,IC50,[1],105 nM
CN1CCN(Cc2ccc(NC(=O)c3ccc(C(F)(F)F)c(C#Cc4cncc5ccccc45)c3)cc2C(F)(F)F)CC1,IC50,KG-1,> 500 nM
same,IC50,[2],> 100 nM
CN1CCN(Cc2ccc(NC(=O)c3ccc(F)c(C#Cc4cncc5ccccc45)c3)cc2C(F)(F)F)CC1,IC50,KG-1,27.8 nM
same,IC50,[1],5.5 nM
Cc1ccc(C(=O)Nc2ccc(CN3CCN(C)CC3)c(C(F)(F)F)c2)cc1C#Cc1cncc(N2CCCC2)c1,IC50,KG-1,119 nM
same,IC50,[1],108 nM
Cc1ccc(C(=O)Nc2ccc(CN3CCN(C)CC3)c(C(F)(F)F)c2)cc1C#Cc1cncc(NC(C)C)c1,IC50,KG-1,84.5 nM
same,IC50,[1],59.9 nM
Cc1ccc(C(=O)Nc2ccc(CN3CCN(C)CC3)c(C(F)(F)F)c2)cc1C#Cc1cncc2[nH]ccc12,IC50,KG-1,490 nM
same,IC50,[1],> 100 nM
CN1CCN(Cc2ccc(NC(=O)c3cncc(C#Cc4cncc5ccccc45)c3)cc2C(F)(F)F)CC1,IC50,KG-1,> 500 nM
same,IC50,[1],2.6 nM
CN1CCN(Cc2ccc(NC(=O)c3cccc(C#Cc4cncc5ccccc45)n3)cc2C(F)(F)F)CC1,IC50,[2],> 100 nM
CN1CCN(Cc2ccc(NC(=O)c3ccnc(C#Cc4cncc5ccccc45)n3)cc2C(F)(F)F)CC1,IC50,KG-1,> 500 nM
Cc1ccc(C(=O)Nc2ccc(CN3CCN(C)CC3)c(C(F)(F)F)c2)cc1C#Cc1cncc(N2CCN(C)CC2)c1,IC50,KG-1,21.7 nM
same,IC50,[1],21.8 nM
same,IC50,[2],5.7 nM
COc1cc(CCc2cc(NC(=O)c3ccc(N4C[C@@H](C)N[C@@H](C)C4)cc3)n[nH]2)cc(OC)c1 [FEXAGRATINIB],inhibition in vivo at 20 mg/kg,NCI-H1581 [3],79.5%
CN1CCN(Cc2ccc(NC(=O)c3ccc(Cl)c(C#Cc4cncc(N5CCOCC5)c4)c3)cc2C(F)(F)F)CC1,IC50,[4],0.3 nM
same,IC50,SNU-16 [5],26.4 nM
same,IC50,NCI-H1581 [6],57 nM
same,IC50,KG-1,7.5 nM
same,inhibition,[7],Dose-dependent effect
same,inhibition in vivo at 20 mg/kg,NCI-H1581 [3],73.4%
same,IC50,[8],1.3 nM
same,IC50,[9],7.5 nM
same,IC50,BaF3 [10],131 nM
same,IC50,[11],23.2 nM
same,inhibition,[12],Dose-dependent effect
same,IC50,[13],> 100 nM
same,IC50,RT-112,514 nM
same,inhibition in vivo at 20 mg/kg,SNU-16 [14],93.9%
same,IC50,BaF3 [15],33.4 nM
same,AUC(0-t) at 24 h,[16],11400 ng·h/mL
same,IC50,BaF3 [17],489 nM
same,IC50,[1],48.7 nM
same,inhibition,[18],Dose-dependent effect
same,IC50,[2],0.5 nM
same,IC50,[19],10.8 nM
same,IC50,[20],62.7 nM
same,inhibition in vivo at 5 mg/kg,NCI-H1581 [21],8.3%
same,IC50,[22],5.5 nM
same,IC50,BaF3 [23],37.2 nM
same,IC50,[24],5.6 nM
same,IC50,[25],1 nM
same,IC50,[26],5.5 nM
CN1CCN(Cc2ccc(NC(=O)c3cccc(C#Cc4cncc5ccccc45)c3)cc2C(F)(F)F)CC1,IC50,KG-1,67.6 nM
same,IC50,[1],2.5 nM
CN1CCN(Cc2ccc(NC(=O)c3cc(C#Cc4cncc5ccccc45)ccn3)cc2C(F)(F)F)CC1,IC50,KG-1,> 500 nM
COc1ccc(C(=O)Nc2ccc(CN3CCN(C)CC3)c(C(F)(F)F)c2)cc1C#Cc1cncc2ccccc12,IC50,KG-1,> 500 nM
Cc1ccc(C(=O)Nc2ccc(CN3CCN(C)CC3)c(C(F)(F)F)c2)cc1C#Cc1cncc(N2CCOCC2)c1,IC50,KG-1,24.3 nM
same,IC50,[1],89.9 nM
Cc1ccc(C(=O)Nc2ccc(CN3CCN(C)CC3)c(C(F)(F)F)c2)cc1C#Cc1cnc2cccnn12 [PONATINIB],IC50,SNU-16 [5],33.6 nM
same,IC50,NCI-H1581 [6],194 nM
same,IC50,KG-1,17.2 nM
same,IC50,[9],1.9 nM
same,IC50,RT-112,736 nM
same,IC50,BaF3 [15],71.5 nM
same,inhibition in vivo at 30 mg/kg,SNU-16 [27],75.3%
Cc1ccc(C(=O)Nc2ccc(CN3CCN(C)CC3)c(C(F)(F)F)c2)cc1C#Cc1cncc2ccccc12,IC50,KG-1,175 nM
same,IC50,[1],79.1 nM
same,IC50,[2],1.2 nM
CN1CCN(Cc2ccc(NC(=O)c3ccc(Cl)c(C#Cc4cncc5ccccc45)c3)cc2C(F)(F)F)CC1,IC50,KG-1,88.2 nM
same,IC50,[1],91.4 nM
CC(C)c1ccc(C(=O)Nc2ccc(CN3CCN(C)CC3)c(C(F)(F)F)c2)cc1C#Cc1cncc2ccccc12,IC50,[2],> 100 nM
COc1cncc(C#Cc2cc(C(=O)Nc3ccc(CN4CCN(C)CC4)c(C(F)(F)F)c3)ccc2C)c1,IC50,KG-1,125 nM
same,IC50,[1],110 nM
same,IC50,[2],12.8 nM
CN1CCN(Cc2ccc(NC(=O)c3ccnc(C#Cc4cncc5ccccc45)c3)cc2C(F)(F)F)CC1,IC50,KG-1,427 nM
same,IC50,[1],6.5 nM
Cc1ccc(C(=O)Nc2ccc(CN3CCN(C)CC3)c(C(F)(F)F)c2)cc1C#Cc1cncc2c1ccn2C,IC50,KG-1,10 nM
same,IC50,[1],63.5 nM
